Measurements as given in ChEMBL document CHEMBL1140061, “Novel azolyl-(phenylmethyl)]aryl/heteroarylamines: potent CYP26 inhibitors and enhancers of all-trans retinoic acid activity in neuroblastoma cells” (Bioorg Med Chem, 2008).
Calls of active or inactive are those of the source. No cut-off for these calls is given here.

Key:
Cytochrome P450 26A1 = biological target: T1, Cytochrome P450 26A1 (Homo sapiens, UniProt O43174); assay: Inhibition of CYP26A1 in human MCF7 cells
T1 sequence (O43174 whole entry): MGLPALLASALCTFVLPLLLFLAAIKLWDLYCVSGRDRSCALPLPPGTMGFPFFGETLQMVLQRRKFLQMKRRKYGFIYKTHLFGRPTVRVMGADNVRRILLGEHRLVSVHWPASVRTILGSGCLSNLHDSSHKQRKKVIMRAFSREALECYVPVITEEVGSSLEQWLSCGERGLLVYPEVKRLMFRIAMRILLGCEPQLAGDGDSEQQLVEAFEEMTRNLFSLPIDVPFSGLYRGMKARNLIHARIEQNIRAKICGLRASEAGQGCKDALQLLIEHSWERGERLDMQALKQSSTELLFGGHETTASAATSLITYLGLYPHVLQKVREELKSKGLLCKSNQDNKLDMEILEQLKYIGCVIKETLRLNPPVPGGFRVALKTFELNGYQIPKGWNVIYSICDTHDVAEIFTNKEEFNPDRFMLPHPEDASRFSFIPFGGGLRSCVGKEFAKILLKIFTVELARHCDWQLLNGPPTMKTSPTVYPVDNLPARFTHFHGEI

SH-SY5Y [1] = assay: Increase of CYP26B1 mRNA expression in human SH-SY5Y cells; format: functional, cell-based
How it was run: (§1)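 SH-SY5Y neuroblastoma cells were grown at 37 °C in RPMI 1640 with 10% foetal calf serum and 2 mM L-glutamine under 5% CO2. Inhibitor was given alone or with atRA (DMSO vehicle) for 24 h. Total RNA was reverse transcribed and CYP26B1 was measured by TaqMan real-time PCR, normalised to β-actin. Results are fold change versus atRA-only cells by the comparative Ct method, mean ± S.E.M., n ≥ 3.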

SH-SY5Y [2] = assay: Increase in all-trans retinoic acid-induced CYP26B1 mRNA expression in human SH-SY5Y cells at 0.01 to 10 uM after 24 hrs relative to all-trans retinoic acid; format: functional; details: in the assay text read “0.1 to 10 uM” for “0.01 to 10 uM”; how it was run: as §1
SH-SY5Y [3] = assay: Increase of all-trans retinoic acid-induced CYP26B1 mRNA expression in human SH-SY5Y cells at 1 uM after 24 hrs relative to all-trans retinoic acid; format: functional; how it was run: as §1
SH-SY5Y [4] = assay: Increase in all-trans retinoic acid-induced CYP26B1 mRNA expression in human SH-SY5Y cells at 10 uM relative to R116010; format: functional, cell-based
T47D = assay: Inhibition of all-trans retinoic acid metabolism in human T47D cells; format: functional, cell-based

SMILES	IC50 (Cytochrome P450 26A1) [µM]	other results
CC(c1ccc(Nc2ccccc2)cc1)n1cncn1 (stereo unspecified)	> 50	–
c1ccc(C(c2ccc(Nc3nc4ccccc4s3)cc2)n2ccnc2)cc1 (stereo unspecified)	1.5	Activity (SH-SY5Y [1]): inactive; fold change (FC) (SH-SY5Y [2]): 2
c1ccc(C(c2ccc(Nc3ccc4c(c3)CCC4)cc2)n2ccnc2)cc1 (stereo unspecified)	1	–
c1ccc(Nc2ccc(C(c3ccccc3)n3ccnc3)cc2)cc1 (stereo unspecified)	5	–
c1ccc(Nc2ccc(C(c3ccccc3)n3cncn3)cc2)cc1 (stereo unspecified)	5	Activity (SH-SY5Y [3]): inactive
c1ccc(C(c2ccc(Nc3nc4ccccc4[nH]3)cc2)n2ccnc2)cc1 (stereo unspecified)	2.5	–
c1ccc(C(c2ccc(Nc3ccc4ccccc4c3)cc2)n2ccnc2)cc1 (stereo unspecified)	0.5	Activity (SH-SY5Y [4]): Active; Activity (SH-SY5Y [1]): inactive
C[C@H]([C@@H](c1ccc(Nc2nc3ccccc3s2)cc1)n1ccnc1)N(C)C	–	IC50 (T47D): 0.0087 µM; fold change (FC) (SH-SY5Y [3]): 5
CCc1ccc(C(c2cc3ccccc3o2)n2cncn2)cc1 (stereo unspecified)	4.5	–
CC(c1ccc(Nc2ccccc2)cc1)n1ccnc1 (stereo unspecified)	35	–
CC(c1ccc(Nc2ccc3ccccc3c2)cc1)n1ccnc1 (stereo unspecified)	15	–
c1ccc(-c2ccc(C(c3cc4ccccc4o3)n3cncn3)cc2)cc1 (stereo unspecified)	7	–
c1ccc(C(c2ccc(Nc3nc4ccccc4o3)cc2)n2ccnc2)cc1 (stereo unspecified)	0.9	Activity (SH-SY5Y [1]): inactive; fold change (FC) (SH-SY5Y [2]): 4
